The record followed here is ChEMBL document CHEMBL4396889, “From Inhibition to Degradation: Targeting the Antiapoptotic Protein Myeloid Cell Leukemia 1 (MCL1)” (J Med Chem, 2019).

Activity calls are given as the source filed them. The calls are words filed in the database; no cut-off is given here.

In series [1] the target is T1, Induced myeloid leukemia cell differentiation protein Mcl-1 (Homo sapiens, UniProt Q07820). Kind of series: Binding affinity to MCL1 long isoform in human OPM2 incubated overnight using biotin labelled compound by streptavidin based immunoprecipitation method.
T1 sequence (Q07820 whole entry, canonical isoform): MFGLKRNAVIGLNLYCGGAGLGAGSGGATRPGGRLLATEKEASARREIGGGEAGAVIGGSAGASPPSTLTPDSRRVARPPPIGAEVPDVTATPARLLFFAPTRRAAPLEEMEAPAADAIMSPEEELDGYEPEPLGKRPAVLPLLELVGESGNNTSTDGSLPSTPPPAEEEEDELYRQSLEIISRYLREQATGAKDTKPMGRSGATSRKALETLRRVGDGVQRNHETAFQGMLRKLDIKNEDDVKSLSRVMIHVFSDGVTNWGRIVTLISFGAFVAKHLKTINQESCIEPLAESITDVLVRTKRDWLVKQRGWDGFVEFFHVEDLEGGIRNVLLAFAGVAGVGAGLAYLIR
For series [2], the target named is T1, Induced myeloid leukemia cell differentiation protein Mcl-1. Kind of series: Binding affinity to MCL1 short isoform in human OPM2 incubated overnight using biotin labelled compound by streptavidin based immunoprecipitation method.
Series [3] concerns the target T2, Protein cereblon/Induced myeloid leukemia cell differentiation protein Mcl-1 (Homo sapiens) (UniProt Q07820+Q96SW2). Kind of series: Protac activity at Cereblon/MCL1 in human OPM2 cell lysate assessed as induction of MCL1 polyubiquitination incubated for 3 hrs by SDS-PAGE/immunoblot analysis. It counts as subcellular. The method, boiled down:
(§1)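 In vitro ubiquitinylation reactions; the target (MCL1 or BRD4) was then immunoprecipitated and the immunoprecipitate immunoblotted for ubiquitin.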
In general terms: In western blotting, separated proteins are transferred to a membrane and probed.

The target of series [4] is T2, Protein cereblon/Induced myeloid leukemia cell differentiation protein Mcl-1 (Homo sapiens). Kind of series: Protac activity at Cereblon/MCL1 in human HeLa cell lysate assessed as MCL1 degradation incubated for 3 hrs by SDS-PAGE/immunoblot analysis. It counts as subcellular.
The target is the same in series [5]. Kind of series: Protac activity at Cereblon/MCL1 in human OPM2 cells after 48 hrs by immunoblot analysis. It counts as cell-based. The method, boiled down:
(§2)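 OPM2 multiple myeloma cells, wild type or CRBN-knockout, were treated for 48 h with degrader or DMSO vehicle. MCL1 long and short isoforms were detected by immunoblot and levels compared with DMSO controls.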

In series [6] the target is T1, Induced myeloid leukemia cell differentiation protein Mcl-1. Kind of series: Induction of MCL1 short isoform degradation in CRBN-/- human OPM2 cells assessed as protein abundance at 100 nM after 48 hrs by immunoblot analysis relative to control. It is filed as cell-based. The method, boiled down:
as §2

Series [7] has the same target. Kind of series: Induction of MCL1 short isoform degradation in CRBN-/- human OPM2 cells assessed as protein abundance at 50 nM after 48 hrs by immunoblot analysis relative to control. It is filed as cell-based. The method, boiled down: as §2
The target is the same in series [8]. Kind of series: Induction of MCL1 long isoform degradation in CRBN-/- human OPM2 cells assessed as protein abundance at 250 nM after 48 hrs by immunoblot analysis relative to control. It is filed as cell-based. A digest of the protocol: as §2
Series [9] can be described thus: Half-life in human liver microsome pre-incubated for 10 mins followed by addition of NADPH regenerating system after 5 to 60 mins by LC/MS/MS analysis. Conditions: liver microsomes. It counts as ADME. A general note: Liver microsomes are a subcellular fraction often used to study metabolism.
For series [10], the target named is T2, Protein cereblon/Induced myeloid leukemia cell differentiation protein Mcl-1 (Homo sapiens). Description: Protac activity at Cereblon/MCL1 long isoform in wild type human OPM2 cells assessed as protein abundance at 50 nM after 48 hrs by immunoblot analysis relative to control. It is filed as cell-based. A digest of the protocol:
as §2

In series [11] the target is T1, Induced myeloid leukemia cell differentiation protein Mcl-1. Description: Induction of MCL1 short isoform degradation in CRBN-/- human OPM2 cells assessed as protein abundance at 250 nM after 48 hrs by immunoblot analysis relative to control. It is filed as cell-based. A digest of the protocol: as §2
Series [12] deals with T2, Protein cereblon/Induced myeloid leukemia cell differentiation protein Mcl-1 (Homo sapiens). Description: Protac activity at Cereblon/MCL1 short isoform in wild type human OPM2 cells assessed as MCL1 short isoform abundance at 100 nM after 48 hrs by immunoblot analysis relative to control. It is filed as cell-based. The method, boiled down: (§3)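 OPM2 wild-type cells, run alongside the CRBN-/- line, were treated for 48 h with compound or DMSO. The MCL1 long and short isoforms were then measured by immunoblot against the DMSO control.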

Series [13] shares this target. Kind of series: Protac activity at Cereblon/MCL1 long isoform in wild type human OPM2 cells at 250 nM after 48 hrs by immunoblot analysis relative to control. It is filed as cell-based. The method, boiled down: as §2
For series [14] the target is unchanged. Description: Protac activity at Cereblon/MCL1 long isoform in wild type human OPM2 cells at 100 nM after 48 hrs by immunoblot analysis relative to control. It is filed as cell-based. The method, boiled down: as §2
Series [15] shares this target. Description: Protac activity at Cereblon/MCL1 short isoform in wild type human OPM2 cells assessed as MCL1 short isoform abundance at 250 nM after 48 hrs by immunoblot analysis relative to control. It counts as cell-based. A digest of the protocol: as §3
Series [16] has as its target T1, Induced myeloid leukemia cell differentiation protein Mcl-1. Kind of series: Induction of MCL1 short isoform degradation in CRBN-/- human OPM2 cells assessed as protein abundance at 500 nM after 48 hrs by immunoblot analysis relative to control. It counts as cell-based. A digest of the protocol: as §2
The target is the same in series [17]. Kind of series: Induction of MCL1 long isoform degradation in CRBN-/- human OPM2 cells assessed as protein abundance at 100 nM after 48 hrs by immunoblot analysis relative to control. It counts as cell-based. A digest of the protocol: as §2
The target is the same in series [18]. Description: Induction of MCL1 long isoform degradation in CRBN-/- human OPM2 cells assessed as protein abundance at 50 nM after 48 hrs by immunoblot analysis relative to control. It is filed as cell-based. The method, boiled down: as §2
For series [19], the target named is T2, Protein cereblon/Induced myeloid leukemia cell differentiation protein Mcl-1 (Homo sapiens). Kind of series: Protac activity at Cereblon/MCL1 short isoform in wild type human OPM2 cells assessed as MCL1 short isoform abundance at 50 nM after 48 hrs by immunoblot analysis relative to control. It is filed as cell-based. A digest of the protocol:
as §3

In series [20] the target is T1, Induced myeloid leukemia cell differentiation protein Mcl-1. Description: Binding affinity to His-tagged biotinylated human MCL1 by surface plasmon resonance method.
Series [21] shares this target. Kind of series: Induction of MCL1 long isoform degradation in CRBN-/- human OPM2 cells assessed as protein abundance at 500 nM after 48 hrs by immunoblot analysis relative to control. It counts as cell-based. A digest of the protocol:
as §2

The target of series [22] is T2, Protein cereblon/Induced myeloid leukemia cell differentiation protein Mcl-1 (Homo sapiens). Kind of series: Protac activity at Cereblon/MCL1 long isoform in wild type human OPM2 cells at 500 nM after 48 hrs by immunoblot analysis relative to control. It counts as cell-based. The method, boiled down: as §2
For series [23] the target is unchanged. Description: Protac activity at Cereblon/MCL1 short isoform in wild type human OPM2 cells assessed as MCL1 short isoform abundance at 500 nM after 48 hrs by immunoblot analysis relative to control. It is filed as cell-based. A digest of the protocol: as §3
The target in series [24] is Protein cereblon/Bromodomain-containing protein 4 (Homo sapiens) (UniProt O60885+Q96SW2). Description: Protac activity at Cereblon/BRD4 in human OPM2 cell lysate assessed as induction of BRD4 polyubiquitination incubated for 3 hrs by SDS-PAGE/immunoblot analysis. It is filed as subcellular. A digest of the protocol:
as §1

T2 sequence (Q07820 whole entry, looked up): as the sequence (Q07820 whole entry, canonical isoform) above
T2 sequence (Q96SW2 whole entry, looked up): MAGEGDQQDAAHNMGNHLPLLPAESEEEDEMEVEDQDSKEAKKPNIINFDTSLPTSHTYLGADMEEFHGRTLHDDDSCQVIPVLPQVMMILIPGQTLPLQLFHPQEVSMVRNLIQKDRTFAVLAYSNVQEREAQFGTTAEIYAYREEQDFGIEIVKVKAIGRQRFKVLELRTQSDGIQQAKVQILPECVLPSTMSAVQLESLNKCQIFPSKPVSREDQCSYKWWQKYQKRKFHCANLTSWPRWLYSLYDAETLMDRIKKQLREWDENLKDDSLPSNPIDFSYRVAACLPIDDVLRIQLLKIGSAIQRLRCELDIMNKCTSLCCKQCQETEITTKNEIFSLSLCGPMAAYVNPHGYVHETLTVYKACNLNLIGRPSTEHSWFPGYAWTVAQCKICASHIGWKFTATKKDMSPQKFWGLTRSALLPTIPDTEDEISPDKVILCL
Protein cereblon/Bromodomain-containing protein 4 (Homo sapiens), sequence (Q96SW2 whole entry, looked up, other chains not shown): as the sequence (Q96SW2 whole entry, looked up) above

On to `Cc1nn(C)c(COc2ccc(N3CCN(S(=O)(=O)N(C)C)CC3)cc2)c1-c1cccc2c(CCCOc3cccc4ccccc34)c(C(=O)O)n(CCN3CCN(C(=O)CCCC[C@@H]4SC[C@@H]5NC(=O)N[C@@H]54)CC3)c12`, for which the result in [1] and in series [2] was Active.
Turning to `Cc1nn(C)c(COc2ccc(N3CCN(S(=O)(=O)N(C)C)CC3)cc2)c1-c1cccc2c(CCCOc3cccc4ccccc34)c(C(=O)O)n(CCN3CCN(C(=O)CCC(=O)NCCCOCCOCCOCCCNC(=O)COc4cccc5c4C(=O)N(C4CCC(=O)NC4=O)C5=O)CC3)c12` (stereo unspecified), in [3], the outcome was Active.
In the case of `Cc1nn(C)c(COc2ccc(N3CCN(C(=O)CCC(=O)NCCCOCCOCCOCNC(=O)COc4cccc5c4C(=O)N(C4CCC(=O)NC4=O)C5=O)CC3)cc2)c1-c1cccc2c(CCCOc3cccc4ccccc34)c(C(=O)O)n(CCN3CCOCC3)c12` (stereo unspecified), the result in series [4] and in series [5] was inactive.
As for `Cc1nn(C)c(COc2ccc(N3CCN(C(=O)CCC(=O)NCCCOCCOCCOCCCNC(=O)CCCC[C@@H]4SC[C@@H]5NC(=O)N[C@@H]54)CC3)cc2)c1-c1cccc2c(CCCOc3cccc4ccccc34)c(C(=O)O)n(CCN3CCOCC3)c12`, the outcome in [1] and in [2] was Active.
On to `Cc1nn(C)c(COc2ccc(N3CCN(S(=O)(=O)N(C)C)CC3)cc2)c1-c1cccc2c(CCCOc3cccc4ccccc34)c(C(=O)NCCCCNC(=O)COc3cccc4c3C(=O)N(C3CCC(=O)NC3=O)C4=O)n(CCN3CCOCC3)c12` (stereo unspecified), for which the result in series [4] was inactive.
As for `Cc1nn(C)c(COc2ccc(N3CCN(C(=O)CCCNC(=O)COc4cccc5c4C(=O)N(C4CCC(=O)NC4=O)C5=O)CC3)cc2)c1-c1cccc2c(CCCOc3cccc4ccccc34)c(C(=O)O)n(CCN3CCOCC3)c12` (stereo unspecified), the result in [4] and in series [5] was inactive.
In the case of `Cc1nn(C)c(COc2ccc(N3CCN(S(=O)(=O)N(C)C)CC3)cc2)c1-c1cccc2c(CCCOc3cccc4ccccc34)c(C(=O)O)n(CCN3CCOCC3)c12`, the Activity in series [6] came out at 111%; in [7], 100%; in [8], 162%; in [10] it was 140%; in series [11], 154%; in [12], 148%. Also, the Activity in series [13] came out at 237%; in series [14] it was 195%; in series [15], 287%; in [16] it was 286%; in series [17] it was 152%; in series [18], 140%. Also, the Activity in series [19] was determined as 110%; in series [21] it was 183%; in [22], 275%; in series [23], 374%. Also, the half-life (in general, the time in which the quantity being followed falls by half) in series [9] came out at 21.7 min. Moreover, the Kd (as a rule, a measure of binding affinity in units of concentration) in series [20] was found to be 19 nM.
`Cc1nn(C)c(COc2ccc(N3CCN(C(=O)COc4cccc5c4C(=O)N(C4CCC(=O)NC4=O)C5=O)CC3)cc2)c1-c1cccc2c(CCCOc3cccc4ccccc34)c(C(=O)O)n(CCN3CCOCC3)c12` (stereo unspecified): the result in series [4] and in series [5] was inactive.
`Cc1sc2c(c1C)C(c1ccc(Cl)cc1)=N[C@@H](CC(=O)NCCCCNC(=O)COc1cccc3c1C(=O)N(C1CCC(=O)NC1=O)C3=O)c1nnc(C)n1-2` (stereo partly specified): the outcome in series [24] was Active.
